The sample as a whole holds a higher share of hits than the screen did.
ALR H2O2 inh – blocks human ALR sulfhydryl oxidase activity; inhibition, % (no concentration beside the values); hit rate 3.8% among 290,000; AID 485317; purified ALR, DTT oxidation, H2O2 HRP-luminol luminescence;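 active = mean replicate inhibition above about 79%, with every replicate also reaching it, limit read from the data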
Target sequence (P55789 whole entry, looked up): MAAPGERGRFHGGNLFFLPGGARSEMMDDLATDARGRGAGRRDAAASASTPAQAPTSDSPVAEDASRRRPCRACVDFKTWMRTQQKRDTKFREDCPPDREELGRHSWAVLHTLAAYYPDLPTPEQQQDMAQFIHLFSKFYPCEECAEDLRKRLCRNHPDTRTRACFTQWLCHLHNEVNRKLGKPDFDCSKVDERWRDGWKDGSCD
T cell modulator – T cell immune modulation candidate; 2C CD8+ T cell-vesicle binding, flow cytometry; stronger effect = lower value; response (vesicle binding), % at 7 µM; hit rate 0.068% among 330,000; AID 2052;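 active = response, share of CD8 T cells binding vesicles, and their 90th percentile fluorescence all below set limits, cut at about 80% in these data, passing the limit was not always enough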;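 note: values below 100% mean blocked vesicle binding to the CD8+ T cells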
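System: murine 2C transgenic CD8+ T lymphocytes; also added: QL9-loaded Drosophila micro-vesicles; times: binding 1.5 h at 37 °C; measured by: flow cytometry, PE anti-B7-1 (FL2) versus Alexa647 anti-CD8 (FL8), PFA-fixed; control set: Peptide-free naked vesicles (low) and QL9 vesicles with 0.7% DMSO vehicle (high)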
N-glyco inh – blocks N-linked glycosylation in D54 reporter cells | AID 588692 | reporter increase, % at 12.5 µM | hit rate 0.23% among 360,000 | D54 ERlucT glycosylation luciferase reporter, 24 h; percent of 100 nM tunicamycin response;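 active = mean luciferase reporter signal, scaled so untreated is 0 and the glycosylation-blocking control 100, at or above a set limit in every replicate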;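 note: luciferase carries N-glycosylation sites so blocking glycosylation raises the light; 0% = median of neutral control wells and 100% = median of 100 nM tunicamycin wells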
* = called active by the depositor.

`N#Cc1ccccc1S(=O)(=O)N1CCN(C(=O)CN2CCCC2c2cccs2)CC1` (stereo not given) gave ALR H2O2 inh 2.2, T cell modulator 445.9 and N-glyco inh -1.7.
`Cc1cc(Cl)c2oc(C(=O)N(C)C3CCOC3)c(C)c2c1` (stereo not given) gave ALR H2O2 inh 8.4, T cell modulator 107.8 and N-glyco inh 1.9.
For CSC1=NCCN1C(=O)Cc1ccc(F)cc1 the results were ALR H2O2 inh -2.9, T cell modulator 148.5 and N-glyco inh 0.4.
For CCCCCN(C(=O)CCC(=O)OC(C)C(=O)c1ccccc1)c1c(N)n(CCCC)c(=O)[nH]c1=O (stereo not given) the results were ALR H2O2 inh 5.9, T cell modulator 652.7 and N-glyco inh 0.5.
Screening COc1ccc(N2C(S)=C(C#N)C(=O)NC2c2ccc(OC)c(OC)c2)cc1 (stereo not given) returned ALR H2O2 inh 14.9, T cell modulator 343.1 and N-glyco inh 0.7.
Screening O=C(CSCc1ccc(Cl)cc1)Nc1nccs1 returned ALR H2O2 inh -1.9, T cell modulator 328.6 and N-glyco inh -0.5.
`O=C1OC(c2ccccc2)(N(Nc2ccccc2)c2ccccc2)c2ccccc21` (stereo not given) gave N-glyco inh -5.3.
Screening O=C(NCc1ccco1)c1ccccc1Nc1ccc(F)cc1 returned ALR H2O2 inh 99.0*, T cell modulator 446.9 and N-glyco inh -2.5.
`O=C(CC(NCCc1ccccc1)C(=O)O)Nc1ccc(O)cc1` (stereo not given) gave ALR H2O2 inh 91.2* and T cell modulator 624.4.
`CC(=O)c1ccc(N2CCN(C(=O)c3ccc4c(c3)OCO4)CC2)cc1` gave ALR H2O2 inh 2.9 and T cell modulator 454.3.
`O=C1c2sc3nc4n(c(=O)c3c2CCC1Br)CCCCC4` (stereo not given) gave ALR H2O2 inh 82.4*, T cell modulator 276.1 and N-glyco inh 1.8.
O=C1OCC(CO)(CO)N=C1NNc1ccccc1[N+](=O)[O-] was read as ALR H2O2 inh 98.7*, T cell modulator 274.1 and N-glyco inh -1.9.
COc1ccc(NC(=O)CSc2nc(O)c(Cc3ccccc3)c(=O)[nH]2)cc1 was read as ALR H2O2 inh 98.6*, T cell modulator 940.1 and N-glyco inh 0.9.
COCOCCn1cc(CN2CCS(=O)(=O)N(Cc3ccc(-c4ccccc4)cc3)C(C(C)C)C2=O)nn1 (stereo not given) was read as N-glyco inh 0.5.
CCOc1cc(/C=C(\CC(=O)O)c2nc3ccccc3s2)ccc1OC was read as ALR H2O2 inh 4.1, T cell modulator inactive and N-glyco inh 1.4.
Cc1cccc(N=c2oc3cc(O)ccc3cc2C(N)=O)c1 was read as ALR H2O2 inh 94.5*, T cell modulator 191.8 and N-glyco inh -6.2.
For COC1OCC(O)C(NC(=O)N(C)N=O)C1O (stereo not given) the results were N-glyco inh 1.2.
`COc1ccc(CC(N)c2csc(Nc3nc(C)cnc3C)n2)cc1` (stereo not given) gave N-glyco inh 0.0.
`Cc1ccc(C(C)C)c(OCc2ccc(C(=O)N/N=C/c3ccc(O)c(O)c3)cc2)c1` gave ALR H2O2 inh 97.4*, T cell modulator 301.1 and N-glyco inh -3.0.
CCN(CC)c1ccc(/C=N/NS(=O)(=O)c2ccc(CNC(C)=O)cc2)cc1 was read as ALR H2O2 inh 98.9*, T cell modulator 210.3 and N-glyco inh -0.5.
`CC1Cc2nc(SCC(N)=O)n(C)c(=O)c2S1` (stereo not given) gave ALR H2O2 inh 0.6, T cell modulator 460.3 and N-glyco inh -1.0.
Screening CCN1C=C(C(C)=O)C(=O)CC1 returned N-glyco inh 1.8.
Screening O=c1cc(CSc2ccccc2)[nH]c2ccccc12 returned ALR H2O2 inh -2.5, T cell modulator 223.4 and N-glyco inh -1.7.
Screening CCOC(=O)c1ccc(NC(=O)[C@@H]2CCC(=O)N2C2OC(=O)c3c2ccc(OC)c3OC)cc1 (stereo not given in full) returned N-glyco inh 1.5.
Screening COc1ccc(N2C(=O)CC(SCC(=O)O)C2=O)cc1 (stereo not given) returned ALR H2O2 inh -18.9, T cell modulator 261.7 and N-glyco inh 2.7.
For Cc1ccn(CCC(=O)N2CCCC(CCC(=O)NCc3ccc(F)c(F)c3)C2)n1 (stereo not given) the results were ALR H2O2 inh -32.2, T cell modulator 176.7 and N-glyco inh -1.2.
`C/C(=N\NC(=O)c1ccoc1C)c1cccc2ccccc12` gave ALR H2O2 inh -4.6, T cell modulator 209.0 and N-glyco inh -3.8.
`O=c1[nH]c(=O)n([C@H]2C[C@H](O)[C@@H](CO)O2)cc1I` gave ALR H2O2 inh -6.4, T cell modulator 154.6 and N-glyco inh 55.1*.
Cc1nnc(SCC(=O)Nc2ccc(OC(F)F)c(Cl)c2)n(N)c1=O was read as ALR H2O2 inh 99.0*, T cell modulator 144.8 and N-glyco inh -0.5.
CCCCCCN1CC(O)=C(c2nc3ccccc3[nH]2)C1=N was read as ALR H2O2 inh 5.4, T cell modulator 297.5 and N-glyco inh 3.8.
For CC(/C=C1\SC(=S)N(NS(=O)(=O)c2ccccc2)C1=O)=C\c1ccccc1 the results were ALR H2O2 inh 97.7*, T cell modulator 377.1 and N-glyco inh 1.0.
For COc1ccc(O)c(/C=N/Nc2nc3ccccc3[nH]2)c1 the results were ALR H2O2 inh 98.9*, T cell modulator 239.5 and N-glyco inh 1.7.
`CN(Cc1ccccc1)S(=O)(=O)c1ccc(Cl)c(C(=O)OCC(N)=O)c1` gave ALR H2O2 inh -0.6, T cell modulator 144.0 and N-glyco inh -2.1.
Screening N#Cc1ccc(CSc2ccccn2)c(Cl)c1 returned T cell modulator 162.9 and N-glyco inh -1.2.
Screening NC(=O)c1ccc(NC(=O)COC(=O)c2cc3ccccc3cc2O)cc1 returned ALR H2O2 inh -14.5, T cell modulator 465.9 and N-glyco inh -7.4.
O=C(O)c1cccc(Nc2nc3ccccc3nc2NS(=O)(=O)c2ccc(F)cc2)c1 was read as ALR H2O2 inh inconclusive, T cell modulator 442.7 and N-glyco inh 2.4.
CC(=O)N1CCN=C1SCc1ccc(C)cc1 was read as ALR H2O2 inh 94.6*, T cell modulator 309.0 and N-glyco inh 0.5.
`O=C(O)CCN1C(=O)c2ccccc2Sc2ncccc21` gave ALR H2O2 inh -0.4, T cell modulator 241.8 and N-glyco inh 6.1.
`CC(=O)Nc1ccc(C(=O)N2CCCC(c3cc(C(=O)NCc4cccnc4)no3)C2)cc1` (stereo not given) gave N-glyco inh 1.4.
`COc1ccc(N2CCN(Cc3nc4c(c(=O)n(C)c(=O)n4C)n3C(C)C(C)=O)CC2)cc1` (stereo not given) gave ALR H2O2 inh 88.5* and N-glyco inh 0.0.
For OC(COCc1ccccc1)CN1CCCC1 (stereo not given) the results were ALR H2O2 inh -0.8, T cell modulator 268.7 and N-glyco inh -0.8.

Source: PubChem BioAssay (several laboratories)
